Assay results published in ChEMBL document CHEMBL3098020, “Synthesis and biological evaluation of novel 2-amino-3-aroyl-4-neopentyl-5-substituted thiophene derivatives as allosteric enhancers of the A₁ adenosine receptor” (Bioorg Med Chem, 2014).

Assays:
[1] = molecular target: T1, Adenosine receptor A1 (Homo sapiens) (UniProt P30542); experiment: (§1) Allosteric enhancement of human adenosine A1 receptor expressed in CHO cells assessed as inhibition of forskolin-stimulated cAMP production at 10 uM preincubated for 10 mins followed by forskolin challenge measured after 5 mins by scintillation counting analysis relative to control; type: functional, cell-based
T1 sequence (whole entry): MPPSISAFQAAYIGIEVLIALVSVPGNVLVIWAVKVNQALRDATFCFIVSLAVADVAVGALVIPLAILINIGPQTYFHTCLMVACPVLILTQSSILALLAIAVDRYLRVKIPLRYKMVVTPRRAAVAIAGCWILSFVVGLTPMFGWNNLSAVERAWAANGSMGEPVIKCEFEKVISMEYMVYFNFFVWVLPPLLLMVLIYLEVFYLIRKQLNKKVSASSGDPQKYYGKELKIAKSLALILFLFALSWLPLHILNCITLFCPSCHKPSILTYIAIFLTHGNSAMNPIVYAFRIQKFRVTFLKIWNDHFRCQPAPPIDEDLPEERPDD
Summary of the method: (§2)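 hA1-CHO cells (10⁶ cells/mL) in phosphate buffer with adenosine deaminase 1.0 IU/mL and Ro 20-1724 0.5 mM, preincubated 10 min at 37 °C. Compound added for 10 min, alone or at 100 nM with CCPA 1 pM. Forskolin 1 µM added for 5 min, stopped with cold 6% TCA. cAMP measured by [³H]-cAMP competition protein-binding assay; percent inhibition versus control; three experiments.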

[2] = molecular target: T1, Adenosine receptor A1 (Homo sapiens); experiment: Potentiation of [3H]CCPA binding to human adenosine A1 receptor expressed in CHO cell membranes at 10 uM after 90 mins relative to [3H]CCPA-treated control
[3] = molecular target: T1, Adenosine receptor A1 (Homo sapiens); experiment: Potentiation of CCPA-induced displacement of [3H]-DPCPX from human adenosine A1 receptor expressed in CHO cell membranes at 10 uM after 90 mins relative to CCPA-treated control
Summary of the method: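 CCPA (0.01 nM–1 µM) competition against [³H]DPCPX in hA1-CHO membranes, with or without compound at 10 µM. Nonspecific binding defined with 1 µM DPCPX. Ki calculated from IC50 by the Cheng-Prusoff equation; CCPA Ki shift given as fold change; three experiments.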

[4] = molecular target: T2, Adenosine receptor A3 (Homo sapiens) (UniProt P0DMS8); experiment: Displacement of [3H]-MRE-3008-F20 from human adenosine A3 receptor expressed in CHO cell membranes at 10 uM by scintillation counting analysis relative to control
T2 sequence (whole entry): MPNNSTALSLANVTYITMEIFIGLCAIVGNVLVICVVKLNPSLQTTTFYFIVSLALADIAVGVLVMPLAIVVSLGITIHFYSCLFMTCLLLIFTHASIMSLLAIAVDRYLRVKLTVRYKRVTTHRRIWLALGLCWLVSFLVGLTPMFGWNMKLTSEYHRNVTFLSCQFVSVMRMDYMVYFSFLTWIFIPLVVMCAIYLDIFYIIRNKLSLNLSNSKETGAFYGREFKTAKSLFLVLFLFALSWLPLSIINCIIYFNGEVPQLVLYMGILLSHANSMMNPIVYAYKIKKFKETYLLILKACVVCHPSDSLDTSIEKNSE
Summary of the method: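 A3-expressing CHO membranes in 50 mM Tris-HCl, 10 mM MgCl₂, 1 mM EDTA pH 7.4 with 2 nM [³H]MRE-3008-F20. Incubated 120 min at 4 °C. Compound 10 µM in 1% DMSO final. Filtration and scintillation counting; percent inhibition of specific binding.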

[5] = molecular target: Adenosine receptor A2a (Homo sapiens) (UniProt P29274); experiment: Displacement of [3H]-ZM241385 from human adenosine A2A receptor expressed in CHO cell membranes at 10 uM by scintillation counting analysis relative to control
Sequence of Adenosine receptor A2a (Homo sapiens) (P29274 whole entry): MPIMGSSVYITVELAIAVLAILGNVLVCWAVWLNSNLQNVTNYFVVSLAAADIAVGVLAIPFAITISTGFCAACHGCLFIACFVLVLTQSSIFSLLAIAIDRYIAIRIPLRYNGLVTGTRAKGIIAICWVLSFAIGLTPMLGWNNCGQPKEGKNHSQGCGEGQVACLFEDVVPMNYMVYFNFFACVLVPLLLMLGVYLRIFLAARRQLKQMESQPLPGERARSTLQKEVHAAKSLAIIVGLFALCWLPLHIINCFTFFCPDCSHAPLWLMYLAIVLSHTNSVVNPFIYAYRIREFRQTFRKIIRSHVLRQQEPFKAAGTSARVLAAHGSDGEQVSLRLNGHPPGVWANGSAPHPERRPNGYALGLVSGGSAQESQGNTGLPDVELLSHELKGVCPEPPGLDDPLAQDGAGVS
Summary of the method: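 A2A-expressing CHO membranes, pretreated with adenosine deaminase, in 50 mM Tris-HCl, 10 mM MgCl₂ pH 7.4 with 1 nM [³H]ZM 241385. Incubated 60 min at 4 °C. Compound 10 µM in 1% DMSO final. Filtration and scintillation counting; percent inhibition of specific binding.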

[6] = molecular target: T1, Adenosine receptor A1 (Homo sapiens); experiment: Displacement of [3H]-DPCPX from human adenosine A1 receptor expressed in CHO cell membranes at 10 uM by scintillation counting analysis relative to control
Summary of the method: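 hA1-CHO membranes, pretreated with adenosine deaminase, in 50 mM Tris-HCl pH 7.4 with 1 nM [³H]DPCPX. Incubated 120 min at 25 °C. Compound 10 µM added from 100-fold DMSO stock, 1% DMSO final. Bound ligand collected on glass-fibre filters and counted by scintillation; percent inhibition of specific binding.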

[7] = molecular target: T1, Adenosine receptor A1 (Homo sapiens); experiment: as §1, with “100 nM” for “10 uM”, “analysis in presence of CCPA” for “analysis”; type: functional, cell-based; summary of the method: as §2

COCCOc1ccc(-c2sc(N)c(C(=O)c3ccc(Cl)cc3)c2CC(C)(C)C)cc1
inhibition [1]: 53% | fold change (FC) [2]: 5.5 | fold change (FC) [3]: 3.3 | inhibition [4]: 1% | inhibition [5]: 1% | inhibition [6]: 1% | inhibition [7]: 55%

CC(C)(C)Cc1c(/C=C/c2ccc(Cl)cc2)sc(N)c1C(=O)c1ccc(Cl)cc1
inhibition [1]: 51% | fold change (FC) [2]: 4.8 | fold change (FC) [3]: 2.8 | inhibition [4]: 11% | inhibition [5]: 1% | inhibition [6]: 1% | inhibition [7]: 53%

CC(C)(C)Cc1c(-c2ccc(F)cc2F)sc(N)c1C(=O)c1ccc(Cl)cc1
inhibition [1]: 48% | fold change (FC) [2]: 5.3 | fold change (FC) [3]: 3.6 | inhibition [4]: 1% | inhibition [5]: 1% | inhibition [6]: 1% | inhibition [7]: 49%

Cc1c(Br)sc(N)c1C(=O)c1ccc(Cl)cc1
inhibition [1]: 21% | fold change (FC) [2]: 1.8 | fold change (FC) [3]: 1.9 | inhibition [4]: 1% | inhibition [5]: 1% | inhibition [6]: 1% | inhibition [7]: 25%

CC(C)(C)Cc1c(-c2ccccc2)sc(N)c1C(=O)c1ccc(Cl)c(Cl)c1
inhibition [1]: 56% | fold change (FC) [2]: 5.9 | fold change (FC) [3]: 4.8 | inhibition [4]: 6% | inhibition [5]: 1% | inhibition [6]: 1% | inhibition [7]: 57%

CC(C)Cc1csc(N)c1C(=O)c1ccc(Cl)cc1
inhibition [1]: 17% | fold change (FC) [2]: 1.6 | fold change (FC) [3]: 3.4 | inhibition [4]: 1% | inhibition [5]: 1% | inhibition [6]: 1% | inhibition [7]: 19%

COc1ccc(-c2sc(N)c(C(=O)c3cccc(Cl)c3)c2CC(C)(C)C)cc1
inhibition [1]: 53% | fold change (FC) [2]: 6 | fold change (FC) [3]: 3.7 | inhibition [4]: 2% | inhibition [5]: 1% | inhibition [6]: 1% | inhibition [7]: 56%

Cc1ccccc1-c1sc(N)c(C(=O)c2ccc(Cl)cc2)c1CC(C)(C)C
inhibition [1]: 47% | fold change (FC) [2]: 4.1 | fold change (FC) [3]: 2.7 | inhibition [4]: 1% | inhibition [5]: 1% | inhibition [6]: 1% | inhibition [7]: 49%

CC(C)(C)Cc1c(-c2ccc(Cl)c(Cl)c2)sc(N)c1C(=O)c1ccc(Cl)cc1
inhibition [1]: 59% | fold change (FC) [2]: 6 | fold change (FC) [3]: 4.3 | inhibition [4]: 1% | inhibition [5]: 1% | inhibition [6]: 1% | inhibition [7]: 61%

CC(C)(C)Cc1c(Br)sc(N)c1C(=O)c1ccc(Cl)c(Cl)c1
inhibition [1]: 42% | fold change (FC) [2]: 4.5 | fold change (FC) [3]: 4 | inhibition [4]: 1% | inhibition [5]: 1% | inhibition [6]: 1% | inhibition [7]: 40%

CC(C)(C)Cc1c(-c2cccnc2)sc(N)c1C(=O)c1ccc(Cl)cc1
inhibition [1]: 37% | fold change (FC) [2]: 3.7 | fold change (FC) [3]: 2.2 | inhibition [4]: 1% | inhibition [5]: 1% | inhibition [6]: 1% | inhibition [7]: 41%

Cc1sc(N)c(C(=O)c2ccc(Cl)cc2)c1-c1ccccc1
inhibition [1]: 16% | fold change (FC) [2]: 1.4 | fold change (FC) [3]: 1.6 | inhibition [4]: 1% | inhibition [5]: 1% | inhibition [6]: 1% | inhibition [7]: 21%

CC(C)(C)Cc1c(-c2ccc(F)cc2)sc(N)c1C(=O)c1ccc(Cl)cc1
inhibition [1]: 50% | fold change (FC) [2]: 5.5 | fold change (FC) [3]: 3.7 | inhibition [4]: 9% | inhibition [5]: 1% | inhibition [6]: 1% | inhibition [7]: 52%

CC(C)(C)Cc1c(-c2ccccn2)sc(N)c1C(=O)c1ccc(Cl)cc1
inhibition [1]: 40% | fold change (FC) [2]: 3.5 | fold change (FC) [3]: 2.2 | inhibition [4]: 1% | inhibition [5]: 1% | inhibition [6]: 1% | inhibition [7]: 43%

COc1ccc(-c2sc(N)c(C(=O)c3cccc(C(F)(F)F)c3)c2CC(C)(C)C)cc1
inhibition [1]: 44% | fold change (FC) [2]: 4 | fold change (FC) [3]: 1.8 | inhibition [4]: 1% | inhibition [5]: 1% | inhibition [6]: 2% | inhibition [7]: 46%

COc1ccc(-c2sc(N)c(C(=O)c3ccc(Cl)cc3)c2C)cc1
inhibition [1]: 24% | fold change (FC) [2]: 2.1 | fold change (FC) [3]: 1.8 | inhibition [4]: 1% | inhibition [5]: 1% | inhibition [6]: 1% | inhibition [7]: 22%

CC(C)(C)Cc1c(-c2ccc(OC(F)(F)F)cc2)sc(N)c1C(=O)c1ccc(Cl)cc1
inhibition [1]: 56% | fold change (FC) [2]: 6.4 | fold change (FC) [3]: 4.6 | inhibition [4]: 1% | inhibition [5]: 1% | inhibition [6]: 1% | inhibition [7]: 55%

CC(C)(C)Cc1c(-c2cccc(F)c2F)sc(N)c1C(=O)c1ccc(Cl)cc1
inhibition [1]: 60% | fold change (FC) [2]: 6.1 | fold change (FC) [3]: 4.9 | inhibition [4]: 1% | inhibition [5]: 3% | inhibition [6]: 1% | inhibition [7]: 63%

CC(C)(C)Cc1c(-c2cccs2)sc(N)c1C(=O)c1ccc(Cl)cc1
inhibition [1]: 58% | fold change (FC) [2]: 6.2 | fold change (FC) [3]: 3.9 | inhibition [4]: 1% | inhibition [5]: 2% | inhibition [6]: 1% | inhibition [7]: 62%

Cc1ccc(C(=O)c2c(CC(C)(C)C)csc2N)cc1
inhibition [1]: 38% | fold change (FC) [2]: 3.3 | fold change (FC) [3]: 2 | inhibition [4]: 1% | inhibition [5]: 1% | inhibition [6]: 1% | inhibition [7]: 35%

Cc1noc(C)c1-c1sc(N)c(C(=O)c2ccc(Cl)cc2)c1CC(C)(C)C
inhibition [1]: 12% | fold change (FC) [2]: 1.4 | fold change (FC) [3]: 1.1 | inhibition [4]: 1% | inhibition [5]: 1% | inhibition [6]: 1% | inhibition [7]: 19%

CC(C)(C)Cc1c(-c2ccncc2)sc(N)c1C(=O)c1ccc(Cl)cc1
inhibition [1]: 42% | fold change (FC) [2]: 4 | fold change (FC) [3]: 2.8 | inhibition [4]: 6% | inhibition [5]: 1% | inhibition [6]: 1% | inhibition [7]: 46%

CC(C)(C)Cc1c(-c2ccc(Cl)cc2)sc(N)c1C(=O)c1ccc(Cl)cc1
inhibition [1]: 57% | fold change (FC) [2]: 5.8 | fold change (FC) [3]: 4 | inhibition [4]: 1% | inhibition [5]: 1% | inhibition [6]: 1% | inhibition [7]: 58%

CC(C)(C)Cc1c(-c2ccc3c(c2)OCO3)sc(N)c1C(=O)c1ccc(Cl)cc1
inhibition [1]: 61% | fold change (FC) [2]: 6.6 | fold change (FC) [3]: 5.2 | inhibition [4]: 1% | inhibition [5]: 1% | inhibition [6]: 1% | inhibition [7]: 59%

CC(C)(C)Cc1c(-c2ccccc2)sc(N)c1C(=O)c1cccc(Cl)c1
inhibition [1]: 59% | fold change (FC) [2]: 6.3 | fold change (FC) [3]: 3.1 | inhibition [4]: 5% | inhibition [5]: 4% | inhibition [6]: 2% | inhibition [7]: 57%

CC(C)(C)Cc1c(-c2cc(F)ccc2F)sc(N)c1C(=O)c1ccc(Cl)cc1
inhibition [1]: 46% | fold change (FC) [2]: 5.3 | fold change (FC) [3]: 3.4 | inhibition [4]: 1% | inhibition [5]: 1% | inhibition [6]: 3% | inhibition [7]: 45%

Cc1csc(N)c1C(=O)c1ccc(Cl)cc1
inhibition [1]: 16% | fold change (FC) [2]: 1.5 | fold change (FC) [3]: 1.6 | inhibition [4]: 1% | inhibition [5]: 1% | inhibition [6]: 1% | inhibition [7]: 18%
